In ChEMBL document CHEMBL1129660, “Studies on 6-aminoquinolones: synthesis and antibacterial evaluation of 6-amino-8-methylquinolones” (J Med Chem, 1996):
In brackets after ≈: the same amount, converted by molar mass.

Test system: Enterobacter cloacae
Test: Antibacterial activity tested against Enterobacter cloacae OMNFI 174
Assay type: functional

In order of falling MIC:
1. Cc1c(N2CCCCC2)c([N+](=O)[O-])cc2c(=O)c(C(=O)O)cn(C3CC3)c12  64 mg/L (≈ 172 µM)
2. Cc1c(N2CCN(C)CC2)c(N)cc2c(=O)c(C(=O)O)cn(-c3ccc(F)cc3)c12  16 mg/L (≈ 39 µM)
3. Cc1c(N2CC(C)NC(C)C2)c(N)cc2c(=O)c(C(=O)O)cn(C3CC3)c12 (stereo not given)  0.5 mg/L (≈ 1.35 µM)
4. CN1CCN(c2cc3c(cc2N)c(=O)c(C(=O)O)cn3C2CC2)CC1  0.25 mg/L (≈ 0.73 µM)

Test system: Shigella
Test: Antibacterial activity tested against Shigella enteritidis
Assay type: functional
Method in brief: (§1)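 MICs (µg/mL) determined by conventional agar dilution against a panel of eight Gram-negative and five Gram-positive reference strains.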

In order of rising MIC:
1. Cc1c(N2CC(C)NC(C)C2)c(N)cc2c(=O)c(C(=O)O)cn(C3CC3)c12 (stereo not given)  0.25 mg/L (≈ 0.675 µM)
2. CN1CCN(c2cc3c(cc2N)c(=O)c(C(=O)O)cn3C2CC2)CC1  0.25 mg/L (≈ 0.73 µM)
3. Cc1c(N2CCN(C)CC2)c(N)cc2c(=O)c(C(=O)O)cn(-c3ccc(F)cc3)c12  16 mg/L (≈ 39 µM)
4. Cc1c(N2CCCCC2)c([N+](=O)[O-])cc2c(=O)c(C(=O)O)cn(C3CC3)c12  64 mg/L (≈ 172 µM)

Test system: Proteus vulgaris
Test: Antibacterial activity tested against Proteus vulgaris CNUR 5
Assay type: functional
Method in brief: as §1

Going from Cc1c(N2CCN(C)CC2)c(N)cc2c(=O)c(C(=O)O)cn(-c3ccc(F)cc3)c12 to CN1CCN(c2cc3c(cc2N)c(=O)c(C(=O)O)cn3C2CC2)CC1, the MIC falls from > 128 mg/L to 64 mg/L (≈ 187 µM).

Going from Cc1c(N2CC(C)NC(C)C2)c(N)cc2c(=O)c(C(=O)O)cn(C3CC3)c12 (stereo not given) to Cc1c(N2CCCCC2)c([N+](=O)[O-])cc2c(=O)c(C(=O)O)cn(C3CC3)c12, the MIC rises from 8 mg/L (≈ 21.6 µM) to 64 mg/L (≈ 172 µM) (8-fold).

Test system: Providencia stuartii
Test: Antibacterial activity tested against Providencia stuartii CNUR 5
Assay type: functional
Method in brief: as §1

In order of rising MIC:
1. Cc1c(N2CC(C)NC(C)C2)c(N)cc2c(=O)c(C(=O)O)cn(C3CC3)c12 (stereo not given)  2 mg/L (≈ 5.4 µM)
2. CN1CCN(c2cc3c(cc2N)c(=O)c(C(=O)O)cn3C2CC2)CC1  8 mg/L (≈ 23.4 µM)
3. Cc1c(N2CCN(C)CC2)c(N)cc2c(=O)c(C(=O)O)cn(-c3ccc(F)cc3)c12  16 mg/L (≈ 39 µM)
4. Cc1c(N2CCCCC2)c([N+](=O)[O-])cc2c(=O)c(C(=O)O)cn(C3CC3)c12  64 mg/L (≈ 172 µM)

Test system: Staphylococcus epidermidis
Test: Antibacterial activity tested against Staphylococcus epidermidis CPHL A2
Assay type: functional
Method in brief: as §1

In order of rising MIC:
1. Cc1c(N2CC(C)NC(C)C2)c(N)cc2c(=O)c(C(=O)O)cn(C3CC3)c12 (stereo not given)  1 mg/L (≈ 2.7 µM)
2. CN1CCN(c2cc3c(cc2N)c(=O)c(C(=O)O)cn3C2CC2)CC1  2 mg/L (≈ 5.84 µM)
3. Cc1c(N2CCCCC2)c([N+](=O)[O-])cc2c(=O)c(C(=O)O)cn(C3CC3)c12  8 mg/L (≈ 21.5 µM)
4. Cc1c(N2CCN(C)CC2)c(N)cc2c(=O)c(C(=O)O)cn(-c3ccc(F)cc3)c12  128 mg/L (≈ 312 µM)

Test system: Enterococcus faecalis
Test: Antibacterial activity tested against Streptococcus faecalis LEP Br
Assay type: functional
Method in brief: as §1

In order of falling MIC:
1. Cc1c(N2CCN(C)CC2)c(N)cc2c(=O)c(C(=O)O)cn(-c3ccc(F)cc3)c12  128 mg/L (≈ 312 µM)
2. CN1CCN(c2cc3c(cc2N)c(=O)c(C(=O)O)cn3C2CC2)CC1  32 mg/L (≈ 93.5 µM)
3. Cc1c(N2CCCCC2)c([N+](=O)[O-])cc2c(=O)c(C(=O)O)cn(C3CC3)c12  32 mg/L (≈ 86.2 µM)
4. Cc1c(N2CC(C)NC(C)C2)c(N)cc2c(=O)c(C(=O)O)cn(C3CC3)c12 (stereo not given)  16 mg/L (≈ 43.2 µM)

Test system: Pseudomonas aeruginosa
Test: Antibacterial activity tested against P. ae (Pseudomonas aeruginosa) ATCC 9027
Assay type: functional
Method in brief: as §1

In order of rising MIC:
1. Cc1c(N2CC(C)NC(C)C2)c(N)cc2c(=O)c(C(=O)O)cn(C3CC3)c12 (stereo not given)  2 mg/L (≈ 5.4 µM)
2. CN1CCN(c2cc3c(cc2N)c(=O)c(C(=O)O)cn3C2CC2)CC1  4 mg/L (≈ 11.7 µM)
3. Cc1c(N2CCCCC2)c([N+](=O)[O-])cc2c(=O)c(C(=O)O)cn(C3CC3)c12  64 mg/L (≈ 172 µM)
4. Cc1c(N2CCN(C)CC2)c(N)cc2c(=O)c(C(=O)O)cn(-c3ccc(F)cc3)c12  128 mg/L (≈ 312 µM)

Test system: Staphylococcus aureus
Test: Antibacterial activity against Staphylococcus aureus ATCC 6538
Assay type: functional
Method in brief: as §1

In order of falling MIC:
1. Cc1c(N2CCN(C)CC2)c(N)cc2c(=O)c(C(=O)O)cn(-c3ccc(F)cc3)c12  64 mg/L (≈ 156 µM)
2. Cc1c(N2CCCCC2)c([N+](=O)[O-])cc2c(=O)c(C(=O)O)cn(C3CC3)c12  32 mg/L (≈ 86.2 µM)
3. CN1CCN(c2cc3c(cc2N)c(=O)c(C(=O)O)cn3C2CC2)CC1  2 mg/L (≈ 5.84 µM)
4. Cc1c(N2CC(C)NC(C)C2)c(N)cc2c(=O)c(C(=O)O)cn(C3CC3)c12 (stereo not given)  1 mg/L (≈ 2.7 µM)

Test system: Klebsiella pneumoniae
Test: Antibacterial activity tested against Klebsiella pneumoniae (Klebsiella pneumoniae) ATCC 10031
Assay type: functional
Method in brief: as §1

In order of falling MIC:
1. Cc1c(N2CCCCC2)c([N+](=O)[O-])cc2c(=O)c(C(=O)O)cn(C3CC3)c12  64 mg/L (≈ 172 µM)
2. Cc1c(N2CCN(C)CC2)c(N)cc2c(=O)c(C(=O)O)cn(-c3ccc(F)cc3)c12  1 mg/L (≈ 2.44 µM)
3. Cc1c(N2CC(C)NC(C)C2)c(N)cc2c(=O)c(C(=O)O)cn(C3CC3)c12 (stereo not given)  0.03 mg/L (≈ 0.081 µM)
4. CN1CCN(c2cc3c(cc2N)c(=O)c(C(=O)O)cn3C2CC2)CC1  0.03 mg/L (≈ 0.0876 µM)

Test system: Escherichia coli
Test: Antibacterial activity tested against Escherichia coli ISF 432
Assay type: functional
Method in brief: as §1

In order of falling MIC:
1. Cc1c(N2CCCCC2)c([N+](=O)[O-])cc2c(=O)c(C(=O)O)cn(C3CC3)c12  4 mg/L (≈ 10.8 µM)
2. Cc1c(N2CCN(C)CC2)c(N)cc2c(=O)c(C(=O)O)cn(-c3ccc(F)cc3)c12  1 mg/L (≈ 2.44 µM)
3. Cc1c(N2CC(C)NC(C)C2)c(N)cc2c(=O)c(C(=O)O)cn(C3CC3)c12 (stereo not given)  0.03 mg/L (≈ 0.081 µM)
4. CN1CCN(c2cc3c(cc2N)c(=O)c(C(=O)O)cn3C2CC2)CC1  0.03 mg/L (≈ 0.0876 µM)

Test system: not listed separately
Test: Geometric mean of antibacterial activity (Gram -ve bacteria) of the compound
Assay type: functional
Method in brief: (§2)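 Geometric means calculated from agar-dilution MICs (µg/mL), taken separately across the five Gram-positive and the eight Gram-negative panel strains.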

In order of falling Geometric mean:
1. Cc1c(N2CCCCC2)c([N+](=O)[O-])cc2c(=O)c(C(=O)O)cn(C3CC3)c12  41.5
2. Cc1c(N2CCN(C)CC2)c(N)cc2c(=O)c(C(=O)O)cn(-c3ccc(F)cc3)c12  9.513
3. CN1CCN(c2cc3c(cc2N)c(=O)c(C(=O)O)cn3C2CC2)CC1  0.642
4. Cc1c(N2CC(C)NC(C)C2)c(N)cc2c(=O)c(C(=O)O)cn(C3CC3)c12 (stereo not given)  0.348

Test system: Staphylococcus epidermidis
Test: Antibacterial activity tested against Staphylococcus epidermidis HCF Berset C
Assay type: functional
Method in brief: as §1

In order of rising MIC:
1. Cc1c(N2CC(C)NC(C)C2)c(N)cc2c(=O)c(C(=O)O)cn(C3CC3)c12 (stereo not given)  2 mg/L (≈ 5.4 µM)
2. CN1CCN(c2cc3c(cc2N)c(=O)c(C(=O)O)cn3C2CC2)CC1  4 mg/L (≈ 11.7 µM)
3. Cc1c(N2CCCCC2)c([N+](=O)[O-])cc2c(=O)c(C(=O)O)cn(C3CC3)c12  8 mg/L (≈ 21.5 µM)
4. Cc1c(N2CCN(C)CC2)c(N)cc2c(=O)c(C(=O)O)cn(-c3ccc(F)cc3)c12  128 mg/L (≈ 312 µM)

Test system: Escherichia coli
Test: Antibacterial activity tested against Escherichia coli ATCC 8739
Assay type: functional
Method in brief: as §1

In order of falling MIC:
1. Cc1c(N2CCCCC2)c([N+](=O)[O-])cc2c(=O)c(C(=O)O)cn(C3CC3)c12  32 mg/L (≈ 86.2 µM)
2. Cc1c(N2CCN(C)CC2)c(N)cc2c(=O)c(C(=O)O)cn(-c3ccc(F)cc3)c12  1 mg/L (≈ 2.44 µM)
3. CN1CCN(c2cc3c(cc2N)c(=O)c(C(=O)O)cn3C2CC2)CC1  0.25 mg/L (≈ 0.73 µM)
4. Cc1c(N2CC(C)NC(C)C2)c(N)cc2c(=O)c(C(=O)O)cn(C3CC3)c12 (stereo not given)  0.06 mg/L (≈ 0.162 µM)

Test system: Staphylococcus aureus
Test: Antibacterial activity against Staphylococcus aureus MPR 5
Assay type: functional
Method in brief: as §1

In order of rising MIC:
1. Cc1c(N2CC(C)NC(C)C2)c(N)cc2c(=O)c(C(=O)O)cn(C3CC3)c12 (stereo not given)  1 mg/L (≈ 2.7 µM)
2. Cc1c(N2CCCCC2)c([N+](=O)[O-])cc2c(=O)c(C(=O)O)cn(C3CC3)c12  1 mg/L (≈ 2.69 µM)
3. CN1CCN(c2cc3c(cc2N)c(=O)c(C(=O)O)cn3C2CC2)CC1  2 mg/L (≈ 5.84 µM)
4. Cc1c(N2CCN(C)CC2)c(N)cc2c(=O)c(C(=O)O)cn(-c3ccc(F)cc3)c12  128 mg/L (≈ 312 µM)

Test system: Bacteria
Test: Geometric mean of antibacterial activity (Gram +ve bacteria) of the compound
Assay type: functional
Method in brief: as §2

In order of falling Geometric mean:
1. Cc1c(N2CCN(C)CC2)c(N)cc2c(=O)c(C(=O)O)cn(-c3ccc(F)cc3)c12  111.43
2. Cc1c(N2CCCCC2)c([N+](=O)[O-])cc2c(=O)c(C(=O)O)cn(C3CC3)c12  9.189
3. CN1CCN(c2cc3c(cc2N)c(=O)c(C(=O)O)cn3C2CC2)CC1  4
4. Cc1c(N2CC(C)NC(C)C2)c(N)cc2c(=O)c(C(=O)O)cn(C3CC3)c12 (stereo not given)  2
